Source: ChEMBL document CHEMBL1142216, “Clinical prediction tool to identify patients with Pseudomonas aeruginosa respiratory tract infections at greatest risk for multidrug resistance” (2007)

Experiments:
Format in all cases: functional
Pseudomonas aeruginosa [1] = test: Antibiotic susceptibility by resistance against non-MDR Pseudomonas aeruginosa from samples collected from patients
How it was run: (§1)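 Clinical P. aeruginosa respiratory isolates from hospitalized patients. Susceptibility testing was done by the hospital microbiology laboratory using Kirby-Bauer disk diffusion and interpreted by Clinical and Laboratory Standards Institute guidelines. Laboratory-reported susceptibilities and MICs were abstracted retrospectively. Isolates were grouped overall and by resistance to at least four drug classes (MDR versus non-MDR).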

Pseudomonas aeruginosa [2] = test: Antibiotic susceptibility by resistance against MDR Pseudomonas aeruginosa from samples collected from patients; how it was run: as §1
Pseudomonas aeruginosa [3] = test: Antibiotic susceptibility by resistance against Pseudomonas aeruginosa from samples collected from patients; how it was run: as §1

| Compound | Activity (Pseudomonas aeruginosa [1]) [%] | Activity (Pseudomonas aeruginosa [2]) [%] | Activity (Pseudomonas aeruginosa [3]) [%] |
| --- | --- | --- | --- |
| O=C(O)c1cn(C2CC2)c2cc(N3CCNCC3)c(F)cc2c1=O [CIPROFLOXACIN] | 63.3 | 3.3 | 42.5 |
| C[C@H]1[C@H](NC(=O)/C(=N\OC(C)(C)C(=O)O)c2csc(N)n2)C(=O)N1S(=O)(=O)O [AZTREONAM] | 79 | 18.9 | 58.1 |
| NCC[C@H](O)C(=O)N[C@@H]1C[C@H](N)[C@@H](O[C@H]2O[C@H](CN)[C@@H](O)[C@H](O)[C@H]2O)[C@H](O)[C@H]1O[C@H]1O[C@H](CO)[C@@H](O)[C@H](N)[C@H]1O [AMIKACIN] | 95.6 | 82 | 90.9 |
| NC[C@H]1O[C@H](O[C@H]2[C@H](O)[C@@H](O[C@H]3O[C@H](CO)[C@@H](O)[C@H](N)[C@H]3O)[C@H](N)C[C@@H]2N)[C@H](N)C[C@@H]1O [TOBRAMYCIN] | 83.8 | 36.9 | 67.5 |
| CO/N=C(\C(=O)N[C@@H]1C(=O)N2C(C(=O)[O-])=C(C[N+]3(C)CCCC3)CS[C@H]12)c1csc(N)n1 [CEFEPIME] | 97.4 | 52.5 | 81.8 |
| C[C@@H](O)[C@H]1C(=O)N2C(C(=O)O)=C(S[C@@H]3CN[C@H](C(=O)N(C)C)C3)[C@H](C)[C@H]12 [MEROPENEM] | 76.9 | 17.2 | 56.1 |
